The subject of series [1] is Candida albicans. Kind of series: Drug uptake in Candida albicans PC31 at 10^7 CFU/ml cellular density assessed per 10^6 cells at 5 uM after 30 mins by fluorescence emission analysis. The series is classed as ADME, organism-based. The conditions noted are these: in vivo, 0.5 h. A digest of the protocol:
(§1)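 Stationary-phase yeast (overnight Sabouraud broth, 37 °C) washed into 10 mM PBS pH 7.0, 2 mL suspensions incubated with sensitizer in the dark at 37 °C. Cells pelleted, resuspended in 2% aqueous SDS, kept overnight at 4 °C, sonicated 30 min. Porphyrin quantified by fluorescence (exc 418, em 650 nm) against SDS calibration standards, normalized to total cell number. Three separate experiments.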

Series [2] concerns Candida albicans. The series can be described thus: Phototoxicity against Candida albicans PC31 in PBS at 10^6 CFU/ml cellular density assessed as cellular inactivation at 5 uM after 30 mins irradiated with visible light for 5 mins. The series is classed as functional. Summed up:
(§2)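 Overnight stationary-phase cells in 10 mM PBS pH 7.0 (2 mL) were dark-incubated with porphyrin for 30 min at 37 °C, then exposed to a 150 W slide-projector lamp filtered through 2.5 cm of water. Dark and light-only controls were included. Survivors were counted as CFU after serial dilution, plating in triplicate on Sabouraud agar and ~48 h at 37 °C. Three separate experiments.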

Series [3] deals with Candida albicans. The series can be described thus: Drug uptake in Candida albicans PC31 at 10^8 CFU/ml cellular density assessed per 10^6 cells at 5 uM after 30 mins by fluorescence emission analysis. The series is classed as ADME, organism-based. The conditions noted are these: in vivo, 0.5 h. Summed up: as §1
In series [4] the test system is Candida albicans. The series can be described thus: Phototoxicity against Candida albicans PC31 in PBS at 10^7 CFU/ml cellular density assessed as cellular inactivation at 5 uM after 30 mins irradiated with visible light for 30 mins. The series is classed as functional. A digest of the protocol:
as §2

For series [5], the system named is Candida albicans. The series can be described thus: Drug uptake in Candida albicans PC31 at 10^6 CFU/ml cellular density assessed per 10^6 cells at 5 uM after 30 mins by fluorescence emission analysis. The series is classed as ADME, organism-based. The conditions noted are these: in vivo, 0.5 h. Summed up: as §1
The subject of series [6] is Candida albicans. Kind of series: Phototoxicity against Candida albicans PC31 in PBS at 10^6 CFU/ml cellular density assessed as cellular inactivation at 5 uM after 30 mins irradiated with visible light for 30 mins. The series is classed as functional. Summed up:
as §2

Series [7] concerns Candida albicans. The series can be described thus: Drug uptake in Candida albicans PC31 at 10^6 CFU/ml cellular density assessed per 10^6 cells at 1 uM after 30 mins by fluorescence emission analysis. The conditions noted are these: in vivo, 0.5 h. The series is classed as ADME, organism-based. Summed up:
as §1

In series [8] the test system is Candida albicans. Kind of series: Phototoxicity against Candida albicans PC31 in PBS at 10^6 CFU/ml cellular density at 5 uM after 30 mins in dark at 37 deg C. The series is classed as functional, organism-based. A digest of the protocol:
as §2

The test system of series [9] is Candida albicans. The series can be described thus: Phototoxicity against Candida albicans PC31 in PBS at 10^6 CFU/ml cellular density pretreated for 30 mins irradiated with visible light for 15 mins. The series is classed as functional, organism-based. Summed up: as §2

SMILES strings stand for the structures. Calls of active or inactive are those of the source. The rule behind the calls is not given here.

In the case of `C[N+](C)(C)c1ccc(-c2c3nc(c(-c4ccc([N+](C)(C)C)cc4)c4ccc([nH]4)c(-c4ccc([N+](C)(C)C)cc4)c4nc(c(-c5ccc(C(F)(F)F)cc5)c5ccc2[nH]5)C=C4)C=C3)cc1.[I-].[I-].[I-]`, the Drug uptake turned out to be 0.12 nmol in series [1], 0.01 nmol in [3], 1.48 nmol in [5] and 0.32 nmol in series [7]. Moreover, the Activity is on record as 99.99% in series [2], 99.9% in series [4] and above 99.9994% in series [6].
Consider `O=S(=O)([O-])c1ccc(-c2c3nc(c(-c4ccc(S(=O)(=O)[O-])cc4)c4ccc([nH]4)c(-c4ccc(S(=O)(=O)[O-])cc4)c4ccc([nH]4)c(-c4ccc(S(=O)(=O)[O-])cc4)c4nc2C=C4)C=C3)cc1.[Na+].[Na+].[Na+].[Na+]`, for which the result in series [8] and in [6] was inactive. In addition, the Activity entry in [9] is “Dose-dependent effect”. Also, in series [7], the Drug uptake stood at 0.03 nmol.

(Values after ChEMBL document CHEMBL1137704, “Photodynamic inactivation of Candida albicans sensitized by tri- and tetra-cationic porphyrin derivatives” (Eur J Med Chem, 2009).)
